Laboratory results from ChEMBL document CHEMBL3826896, “Synthesis of lignan conjugates via cyclopropanation: Antimicrobial and antioxidant studies” (Bioorg Med Chem Lett, 2016).
Converted amounts (≈) assume the structure as drawn.

Tests used:
[1] = system: Streptococcus pyogenes; test: Antimicrobial activity against Streptococcus pyogenes after 24 hrs by broth dilution method; type: functional
Summary of the method: (§1)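 MIC by broth dilution in triplicate, reported as mean ± SD. Panel: bacteria S. aureus, S. pyogenes, E. coli; fungi C. neoformans, A. niger, A. flavus. Ciprofloxacin served as positive control for bacteria and nystatin for fungi. DMSO was the solvent and solvent control.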

[2] = system: Aspergillus niger; test: Antimicrobial activity against Aspergillus niger after 72 hrs by broth dilution method; type: functional; summary of the method: as §1
[3] = system: Escherichia coli; test: Antimicrobial activity against Escherichia coli after 24 hrs by broth dilution method; type: functional; summary of the method: as §1
[4] = system: Aspergillus flavus; test: Antimicrobial activity against Aspergillus flavus after 72 hrs by broth dilution method; type: functional; summary of the method: as §1
[5] = system: Cryptococcus neoformans; test: Antimicrobial activity against Cryptococcus neoformans after 72 hrs by broth dilution method; type: functional; summary of the method: as §1
[6] = system: Staphylococcus aureus; test: Antimicrobial activity against Staphylococcus aureus after 24 hrs by broth dilution method; type: functional; summary of the method: as §1
[7] = Antioxidant activity assessed as hydroxyl radical scavenging activity at 80 ug/ml after 60 mins relative to control; type: physicochemical; conditions: 1 h
Summary of the method: (§2)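 Radical scavenging measured in vitro by DPPH and by hydroxyl radical scavenging assays. Each run in triplicate at five concentrations, reported as mean ± SD of three replicates.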

[8] = Antioxidant activity assessed as hydroxyl radical scavenging activity at 20 ug/ml after 60 mins relative to control; type: physicochemical; conditions: 1 h; summary of the method: as §2
[9] = Antioxidant activity assessed as hydroxyl radical scavenging activity at 60 ug/ml after 60 mins relative to control; type: physicochemical; conditions: 1 h; summary of the method: as §2
[10] = Antioxidant activity assessed as hydroxyl radical scavenging activity at 100 ug/ml after 60 mins relative to control; type: physicochemical; conditions: 1 h; summary of the method: as §2
[11] = Antioxidant activity assessed as hydroxyl radical scavenging activity at 40 ug/ml after 60 mins relative to control; type: physicochemical; conditions: 1 h; summary of the method: as §2
[12] = Antioxidant activity assessed as DPPH radical scavenging activity at 100 ug/ml after 20 mins by spectrophotometry relative to control; type: physicochemical; summary of the method: as §2
[13] = Antioxidant activity assessed as DPPH radical scavenging activity at 80 ug/ml after 20 mins by spectrophotometry relative to control; type: physicochemical; summary of the method: as §2
[14] = Antioxidant activity assessed as DPPH radical scavenging activity at 20 ug/ml after 20 mins by spectrophotometry relative to control; type: physicochemical; summary of the method: as §2
[15] = Antioxidant activity assessed as DPPH radical scavenging activity at 40 ug/ml after 20 mins by spectrophotometry relative to control; type: physicochemical; summary of the method: as §2
[16] = Antioxidant activity assessed as DPPH radical scavenging activity at 60 ug/ml after 20 mins by spectrophotometry relative to control; type: physicochemical; summary of the method: as §2

Compound	MIC [1] [µg/mL]	MIC [2] [µg/mL]	MIC [3] [µg/mL]	MIC [4] [µg/mL]	MIC [5] [µg/mL]	MIC [6] [µg/mL]	Activity [7] [%]	Activity [8] [%]	Activity [9] [%]	Activity [10] [%]	Activity [11] [%]	Activity [12] [%]	Activity [13] [%]	Activity [14] [%]	Activity [15] [%]	Activity [16] [%]
CCOC(=O)C1C(C(=O)c2cccs2)C1c1cc(OC)cc(OC)c1 (configuration not stated)	75 (≈ 208 µM)	50 (≈ 139 µM)	75 (≈ 208 µM)	75 (≈ 208 µM)	50 (≈ 139 µM)	50 (≈ 139 µM)	–	–	–	–	–	–	–	–	–	–
COc1ccc(O)c(C(C)(C)C)c1.COc1ccc(O)cc1C(C)(C)C [BUTYLATED HYDROXYANISOLE]	–	–	–	–	–	–	32.03	13.87	25.58	36.87	17.95	–	–	–	–	–
CCOC(=O)[C@@H]1CC(=O)c2sccc2[C@H]1c1ccc(OC)cc1	25 (≈ 75.7 µM)	25 (≈ 75.7 µM)	50 (≈ 151 µM)	50 (≈ 151 µM)	50 (≈ 151 µM)	50 (≈ 151 µM)	30.98	13.03	24.76	34.09	17.98	26.22	23.92	15.02	16.71	20.31
CCOC(=O)C1C(C(=O)c2cccs2)C1c1ccccc1OC (configuration not stated)	100 (≈ 303 µM)	75 (≈ 227 µM)	75 (≈ 227 µM)	25 (≈ 75.7 µM)	75 (≈ 227 µM)	50 (≈ 151 µM)	–	–	–	–	–	–	–	–	–	–
CCOC(=O)[C@@H]1CC(=O)c2sccc2[C@H]1c1ccc(OCC)cc1	50 (≈ 145 µM)	75 (≈ 218 µM)	50 (≈ 145 µM)	100 (≈ 290 µM)	25 (≈ 72.6 µM)	75 (≈ 218 µM)	34.13	15.43	26.98	37.99	19.76	28.96	25.43	17.08	18.54	22.87
CCOC(=O)C1C(C(=O)c2cccs2)C1c1ccc(OC)cc1 (configuration not stated)	50 (≈ 151 µM)	100 (≈ 303 µM)	50 (≈ 151 µM)	100 (≈ 303 µM)	50 (≈ 151 µM)	50 (≈ 151 µM)	–	–	–	–	–	–	–	–	–	–
CCOC(=O)[C@@H]1CC(=O)c2sccc2[C@H]1c1cc(OC)cc(OC)c1	25 (≈ 69.4 µM)	25 (≈ 69.4 µM)	12.5 (≈ 34.7 µM)	25 (≈ 69.4 µM)	12.5 (≈ 34.7 µM)	12.5 (≈ 34.7 µM)	36.32	16.76	29.65	41.5	20.65	31.54	27.43	18.56	19.97	24.76
NYSTATIN	–	50	–	50	25	–	–	–	–	–	–	–	–	–	–	–
O=C1O[C@H]([C@@H](O)CO)C(O)=C1O [ASCORBIC ACID]	–	–	–	–	–	–	–	–	–	–	–	28.65	24.25	15.08	16.87	21.98
CCOC(=O)C1C(C(=O)c2cccs2)C1c1ccc(OCC)cc1 (configuration not stated)	25 (≈ 72.6 µM)	12.5 (≈ 36.3 µM)	25 (≈ 72.6 µM)	25 (≈ 72.6 µM)	12.5 (≈ 36.3 µM)	12.5 (≈ 36.3 µM)	–	–	–	–	–	–	–	–	–	–
CCOC(=O)C1C(C(=O)c2cccs2)C1c1ccc(OC)cc1OC (configuration not stated)	25 (≈ 69.4 µM)	50 (≈ 139 µM)	25 (≈ 69.4 µM)	50 (≈ 139 µM)	25 (≈ 69.4 µM)	25 (≈ 69.4 µM)	–	–	–	–	–	–	–	–	–	–
CCOC(=O)[C@@H]1CC(=O)c2sccc2[C@H]1c1ccc(OC)cc1OC	50 (≈ 139 µM)	100 (≈ 277 µM)	75 (≈ 208 µM)	75 (≈ 208 µM)	50 (≈ 139 µM)	50 (≈ 139 µM)	23.87	10.05	19.87	26.82	12.76	20.76	18.64	9.76	11.76	14.98
CCOC(=O)[C@@H]1CC(=O)c2sccc2[C@H]1c1ccc(OC)c(OC)c1	50 (≈ 139 µM)	25 (≈ 69.4 µM)	25 (≈ 69.4 µM)	50 (≈ 139 µM)	25 (≈ 69.4 µM)	50 (≈ 139 µM)	30.37	12.23	24.07	34.02	16.64	25.54	22.87	14.65	14.76	20.93
CCOC(=O)[C@@H]1CC(=O)c2sccc2[C@H]1c1ccccc1OC	50 (≈ 151 µM)	25 (≈ 75.7 µM)	50 (≈ 151 µM)	50 (≈ 151 µM)	25 (≈ 75.7 µM)	25 (≈ 75.7 µM)	29.77	11.87	22.76	31.56	15.98	21.65	19.65	10.76	13.54	17.76
CCOC(=O)C1C(C(=O)c2cccs2)C1c1ccc(OC)c(OC)c1 (configuration not stated)	50 (≈ 139 µM)	25 (≈ 69.4 µM)	25 (≈ 69.4 µM)	50 (≈ 139 µM)	25 (≈ 69.4 µM)	25 (≈ 69.4 µM)	–	–	–	–	–	–	–	–	–	–
O=C(O)c1cn(C2CC2)c2cc(N3CCNCC3)c(F)cc2c1=O [CIPROFLOXACIN]	50 (≈ 151 µM)	–	25 (≈ 75.4 µM)	–	–	–	–	–	–	–	–	–	–	–	–	–
